The values that follow come from ChEMBL document CHEMBL2384907, “Identification of substituted pyrimido[5,4-b]indoles as selective Toll-like receptor 4 ligands” (J Med Chem, 2013).

Assay [1] has as its target Toll-like receptor 4/MD-2/CD14 (Homo sapiens) (UniProt O00206+Q9Y6Y9+P08571). In words: Activation of human TLR4/MD-2/CD14 transfected in HEK293 cells at 10 uM after 20 to 24 hrs by SEAP assay. It counts as cell-based.
Assay [2] concerns the target Toll-like receptor 4/MD-2/CD14 (Mus musculus) (UniProt Q9QUK6+Q9JHF9+P10810). In words: Activation of mouse TLR4/MD-2/CD14 complex in HEK293 cells assessed as NFkappaB activation by SEAP assay in presence of LPS-RS.
The target of assay [3] is T1, Toll-like receptor 4 (Mus musculus) (UniProt Q9QUK6).
T1 sequence (whole entry): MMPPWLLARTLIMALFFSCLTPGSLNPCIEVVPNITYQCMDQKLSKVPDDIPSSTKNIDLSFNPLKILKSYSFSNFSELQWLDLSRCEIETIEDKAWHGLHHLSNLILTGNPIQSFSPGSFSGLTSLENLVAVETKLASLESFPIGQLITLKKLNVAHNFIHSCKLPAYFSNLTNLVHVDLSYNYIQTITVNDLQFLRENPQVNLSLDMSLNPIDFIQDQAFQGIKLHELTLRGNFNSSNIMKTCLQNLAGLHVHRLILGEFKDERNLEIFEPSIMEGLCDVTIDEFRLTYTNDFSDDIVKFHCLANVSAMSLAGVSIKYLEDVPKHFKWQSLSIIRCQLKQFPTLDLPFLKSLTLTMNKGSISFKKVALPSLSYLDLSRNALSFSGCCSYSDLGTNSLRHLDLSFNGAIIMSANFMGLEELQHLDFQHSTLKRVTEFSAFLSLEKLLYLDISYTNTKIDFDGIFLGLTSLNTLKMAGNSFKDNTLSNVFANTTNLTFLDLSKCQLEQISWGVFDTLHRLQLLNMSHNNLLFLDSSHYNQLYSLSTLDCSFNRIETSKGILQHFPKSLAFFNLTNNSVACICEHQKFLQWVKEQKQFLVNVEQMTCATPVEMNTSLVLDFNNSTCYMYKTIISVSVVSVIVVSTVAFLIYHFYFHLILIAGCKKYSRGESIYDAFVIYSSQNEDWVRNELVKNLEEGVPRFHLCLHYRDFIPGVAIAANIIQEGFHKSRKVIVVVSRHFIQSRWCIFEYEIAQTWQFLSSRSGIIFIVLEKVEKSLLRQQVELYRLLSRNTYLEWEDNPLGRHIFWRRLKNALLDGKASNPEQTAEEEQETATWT
Briefly: Activation of TLR4 in C57BL/6 mouse BMDC cells assessed as AUC of IP10 release at 5 uM after 18 hrs by ELISA relative to N-cyclohexyl-2-(4-oxo-3-phenyl-4,5-dihydro-3H-pyrimido[5,4-b]indol-2-ylthio)acetamide. It is filed as cell-based. Background: ELISA stands for enzyme-linked immunosorbent assay.

Assay [4] concerns the target Toll-like receptor 5 (Homo sapiens) (UniProt O60602). Briefly: Activation of human TLR5 transfected in HEK293 cells at 10 uM after 20 to 24 hrs by SEAP assay. It is filed as cell-based.
Assay [5] concerns the target T2, Toll-like receptor 7 (Homo sapiens) (UniProt Q9NYK1).
T2 sequence (whole entry): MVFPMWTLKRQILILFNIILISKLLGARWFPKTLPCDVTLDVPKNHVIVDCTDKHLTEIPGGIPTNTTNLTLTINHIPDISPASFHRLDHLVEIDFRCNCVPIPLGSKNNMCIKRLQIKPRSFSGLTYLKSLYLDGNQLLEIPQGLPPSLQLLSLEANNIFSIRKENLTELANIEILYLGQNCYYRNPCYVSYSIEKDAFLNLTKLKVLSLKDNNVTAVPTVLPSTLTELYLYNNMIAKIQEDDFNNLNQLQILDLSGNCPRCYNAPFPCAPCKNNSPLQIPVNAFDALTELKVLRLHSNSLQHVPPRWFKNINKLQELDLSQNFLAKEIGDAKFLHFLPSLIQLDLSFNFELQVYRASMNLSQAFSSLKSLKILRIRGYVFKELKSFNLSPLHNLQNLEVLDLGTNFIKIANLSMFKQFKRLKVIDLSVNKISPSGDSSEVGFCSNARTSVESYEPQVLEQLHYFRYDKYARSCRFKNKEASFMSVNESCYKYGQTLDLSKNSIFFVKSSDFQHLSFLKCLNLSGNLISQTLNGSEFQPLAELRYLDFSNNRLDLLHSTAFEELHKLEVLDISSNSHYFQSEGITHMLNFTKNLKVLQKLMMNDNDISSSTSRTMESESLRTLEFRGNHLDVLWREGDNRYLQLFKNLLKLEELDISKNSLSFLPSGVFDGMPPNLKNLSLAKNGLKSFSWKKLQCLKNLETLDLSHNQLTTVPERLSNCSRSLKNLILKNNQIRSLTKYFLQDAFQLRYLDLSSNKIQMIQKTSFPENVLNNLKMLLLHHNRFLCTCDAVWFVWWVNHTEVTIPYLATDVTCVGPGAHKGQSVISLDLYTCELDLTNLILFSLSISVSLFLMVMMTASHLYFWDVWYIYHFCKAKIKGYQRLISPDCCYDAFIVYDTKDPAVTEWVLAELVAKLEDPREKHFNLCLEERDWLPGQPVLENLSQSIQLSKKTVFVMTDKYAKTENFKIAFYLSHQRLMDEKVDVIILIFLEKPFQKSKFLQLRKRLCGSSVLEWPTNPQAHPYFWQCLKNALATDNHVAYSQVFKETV
In words: Activation of human TLR7 transfected in HEK293 cells at 10 uM after 20 to 24 hrs by SEAP assay. It is filed as cell-based.

For the next assay, the system named is BMDC. Briefly: Induction of IL6 secretion in C57BL/6 mouse TLR4 deficient BMDC cells at 10 uM after 18 hrs by ELISA. It is filed as functional, cell-based. In outline:
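BMDC from Tlr4–/– mice (backcrossed 10 generations onto C57BL/6) and wild-type mice incubated with 10 μM compound for 18 h; IL-6 in culture supernatants by ELISA.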

Assay [6] concerns the target Toll-like receptor 4 (Homo sapiens) (UniProt O00206). Briefly: Activation of human TLR4 transfected in HEK293 cells after 18 hrs by SEAP assay relative to N-cyclohexyl-2-(4-oxo-3-phenyl-4,5-dihydro-3H-pyrimido[5,4-b]indol-2-ylthio)acetamide. It is filed as cell-based. Details: concentration or dose not given beside the values. Put shortly: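 Human TLR4 HEK-Blue cells (2.5 × 10^4/well) given compound at 10 μM for 18 h, 0.5% DMSO vehicle; SEAP in supernatant read at 630 nm, normalized to reference hit set at 100. LPS 10 ng/mL positive control.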

Assay [7] addresses T1, Toll-like receptor 4 (Mus musculus). In words: Activation of mouse TLR4 transfected in HEK293 cells assessed as NFkappaB activation after 20 to 24 hrs by SEAP assay. It counts as cell-based. In outline:
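Human or mouse TLR4 HEK-Blue cells (2.5 × 10^4/well) incubated with graded concentrations for 20–24 h; NFκB-driven SEAP in culture supernatant measured colorimetrically.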

Calls of active or inactive are those of the source. No cut-off for these calls is given here.

Sequence of Toll-like receptor 5 (Homo sapiens) (O60602 whole entry): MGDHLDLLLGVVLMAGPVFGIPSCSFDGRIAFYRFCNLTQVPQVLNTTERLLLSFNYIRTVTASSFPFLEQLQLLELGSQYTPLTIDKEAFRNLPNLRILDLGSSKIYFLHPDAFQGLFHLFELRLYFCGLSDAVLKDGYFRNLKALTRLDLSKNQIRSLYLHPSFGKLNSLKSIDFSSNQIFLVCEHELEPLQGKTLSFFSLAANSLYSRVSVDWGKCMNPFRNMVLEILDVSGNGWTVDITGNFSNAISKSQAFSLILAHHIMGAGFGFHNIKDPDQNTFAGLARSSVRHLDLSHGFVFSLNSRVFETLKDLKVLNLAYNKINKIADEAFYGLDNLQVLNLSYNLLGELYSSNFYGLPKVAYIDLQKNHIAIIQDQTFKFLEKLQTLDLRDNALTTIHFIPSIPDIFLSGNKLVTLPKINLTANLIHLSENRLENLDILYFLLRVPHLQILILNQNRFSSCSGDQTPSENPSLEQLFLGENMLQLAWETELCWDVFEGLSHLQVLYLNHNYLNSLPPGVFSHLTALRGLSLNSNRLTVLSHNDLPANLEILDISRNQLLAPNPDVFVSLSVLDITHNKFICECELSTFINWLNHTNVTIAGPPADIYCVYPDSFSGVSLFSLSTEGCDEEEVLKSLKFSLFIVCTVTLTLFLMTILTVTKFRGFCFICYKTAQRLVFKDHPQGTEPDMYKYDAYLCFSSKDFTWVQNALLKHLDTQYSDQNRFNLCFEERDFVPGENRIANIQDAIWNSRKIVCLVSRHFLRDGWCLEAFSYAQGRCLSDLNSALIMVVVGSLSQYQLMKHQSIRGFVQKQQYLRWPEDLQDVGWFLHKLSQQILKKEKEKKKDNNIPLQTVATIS
Sequence of Toll-like receptor 4 (Homo sapiens) (O00206 whole entry): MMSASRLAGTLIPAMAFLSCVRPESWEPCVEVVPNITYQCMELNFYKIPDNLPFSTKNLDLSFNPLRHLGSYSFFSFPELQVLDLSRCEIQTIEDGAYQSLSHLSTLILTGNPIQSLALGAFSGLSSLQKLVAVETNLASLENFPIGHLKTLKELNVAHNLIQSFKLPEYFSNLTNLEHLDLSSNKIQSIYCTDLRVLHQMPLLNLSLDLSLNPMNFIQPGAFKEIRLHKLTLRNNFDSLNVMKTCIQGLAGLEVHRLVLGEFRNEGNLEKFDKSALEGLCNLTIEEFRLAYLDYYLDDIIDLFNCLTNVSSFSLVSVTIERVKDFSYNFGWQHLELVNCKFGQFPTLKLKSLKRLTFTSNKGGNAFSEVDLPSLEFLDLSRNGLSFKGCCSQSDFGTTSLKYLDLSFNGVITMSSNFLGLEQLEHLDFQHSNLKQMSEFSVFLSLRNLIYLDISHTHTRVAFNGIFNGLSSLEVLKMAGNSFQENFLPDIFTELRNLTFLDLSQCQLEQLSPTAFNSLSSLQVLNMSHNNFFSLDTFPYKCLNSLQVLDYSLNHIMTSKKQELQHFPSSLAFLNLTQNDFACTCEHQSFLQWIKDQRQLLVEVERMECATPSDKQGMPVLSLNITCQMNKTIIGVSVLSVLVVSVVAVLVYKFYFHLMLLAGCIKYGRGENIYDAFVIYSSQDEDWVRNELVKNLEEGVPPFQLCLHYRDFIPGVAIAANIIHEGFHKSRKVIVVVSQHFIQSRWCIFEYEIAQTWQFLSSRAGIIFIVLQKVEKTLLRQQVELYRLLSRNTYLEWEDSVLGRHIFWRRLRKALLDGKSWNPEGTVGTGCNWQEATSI

As to `O=C(CSc1nc2c([nH]c3ccccc32)c(=O)n1-c1ccccc1)NC1CCCCC1`, in assay [1], the result was Active. For the same compound, the Activity entry was “Dose-dependent effect” in assay [2], 100% in assay [3], 100% in assay [6] and “Dose-dependent effect” in assay [7]. Also, the result (in assay [4]; in assay [5]; in the assay on BMDC) was inactive.
